ChEMBL document CHEMBL2086287, “An efficient one-pot synthesis and photoinduced DNA cleavage studies of 2-chloro-3-(5-aryl-4,5-dihydroisoxazol-3-yl)quinolines” (Bioorg Med Chem Lett, 2012)

Assays:
Nucleic Acid [1] = assay: Induction of Escherichia coli pUC19 DNA cleavage assessed as conversion of supercoiled form of DNA to nicked and linear form of DNA at 80 uM treated after 2 hrs before UV-vis irradiation measured after 1 hr by ethidium bromide staining
Nucleic Acid [2] = assay: Induction of Escherichia coli pUC19 DNA cleavage assessed as conversion of supercoiled DNA to nicked form of DNA at 60 uM treated after 2 hrs before UV-vis irradiation measured after 1 hr by ethidium bromide staining; type: nucleic-acid assay
In short: (§1)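 pUC-19 plasmid DNA photolysed at 365 nm for 2 h in 1:9 DMSO:Tris buffer ([…], pH 7.2) with test compound at 40–80 μM, 37 °C. A control lane without compound and dark-incubated samples were run alongside. Cleavage read by gel separation as the percentage of supercoiled (Form I) DNA converted to nicked (Form II) and linear (Form III) forms.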

Nucleic Acid [3] = assay: Induction of Escherichia coli pUC19 DNA cleavage assessed as conversion of supercoiled DNA to nicked form of DNA at 40 uM […] by ethidium bromide staining; type: nucleic-acid assay
In short: as §1

Compound	Activity (Nucleic Acid [1])	Activity (Nucleic Acid [2])	Activity (Nucleic Acid [3])
Cc1ccc(C2=NOC(c3cc4ccccc4nc3Cl)C2)cc1 (stereo unspecified)	85%	50%	20%
Oc1ccc(C2=NOC(c3cc4ccccc4nc3Cl)C2)cc1 (stereo unspecified)	85%	50%	20%
O=[N+]([O-])c1ccc(C2=NOC(c3cc4ccccc4nc3Cl)C2)cc1 (stereo unspecified)	85%	50%	20%
Clc1ccc(C2=NOC(c3cc4ccccc4nc3Cl)C2)cc1 (stereo unspecified)	85%	50%	20%
COc1ccc(C2=NOC(c3cc4ccccc4nc3Cl)C2)cc1 (stereo unspecified)	85%	50%	20%
Clc1nc2ccccc2cc1C1CC(c2ccccc2)=NO1 (stereo unspecified)	85%	50%	20%
Clc1nc2ccccc2cc1C1CC(c2ccc(Br)cc2)=NO1 (stereo unspecified)	85%	50%	20%
